Published values from different studies.
Compare with care: the assays were run in different laboratories.
BRD9: Bromodomain-containing protein 9 (BRD9, Homo sapiens, UniProt Q9H8M2)

NC/C(=C\F)COc1cccc(Cn2c(=S)[nH]c(=O)c3[nH]cnc32)c1 — inhibition (Histamine H3 receptor (HRH3, Homo sapiens, UniProt Q9Y5N1); ligand displacement, radioligand; 10 µM): < 50%
COc1cc(C(C)(C)O)c(OC)cc1-c1cc(C(C)=O)n2ccccc12 — ΔTm (BRD9; thermal stability, DSF; 200 µM): 10.5 °C
COc1ccc2oc(-c3ccc4nc(N)oc4c3)c/c(=N\c3ccccc3NC(=O)CCN)c2c1 — remaining binding (Serine/threonine-protein kinase 35 (STK35, Homo sapiens, UniProt Q8TDR2); binding; 1 µM): 104%
C1=C/COCc2cc(ccc2OCCN2CCCC2)Nc2nccc(n2)-c2cccc(c2)COC/1 — remaining binding (Activin receptor type-2A (ACVR2A, Homo sapiens, UniProt P27037); binding; 0.1 µM): 83%
CCN1/C(=C/C(C)=O)Sc2ccc(F)cc21 — inhibition (D(1B) dopamine receptor (DRD5, Homo sapiens, UniProt P21918); ligand displacement, radioligand; 10 µM): 2.77%
CCCCC(=O)Nc1ccc(-c2ccc3ncn(CCC)c(=O)c3c2)cn1 — remaining binding (Bone morphogenetic protein receptor type-1A (BMPR1A, Homo sapiens, UniProt P36894); binding, competition with immobilised ligand; 0.5 µM): 84%
COc1cc(-c2cc(C(C)=O)n3ccccc23)c(OC)cc1C=O — ΔTm (BRD9; thermal stability, DSF; 200 µM): 8.3 °C
Cc1cc(O)c(-c2ccc([C@@H](C)CN(C)C)cc2)c2c1[nH]c(=O)c1sccc12 — inhibition (G protein-coupled receptor kinase 5 (GRK5, Homo sapiens, UniProt P34947); enzyme activity, inhibitor; 0.1 µM): -6.65%
Cc1ncc(-c2cc3cc(-c4c(C)ccc(O)c4C)cnc3[nH]2)cn1 — inhibition (Membrane-associated tyrosine- and threonine-specific cdc2-inhibitory kinase (PKMYT1, Homo sapiens, UniProt Q99640); cell-free assay, TR-FRET; 10 µM): 101%
COc1cc(-c2cc(C(C)=O)n3ccccc23)c(OC)cc1CN(C)C — ΔTm (BRD9; thermal stability, DSF; 200 µM): 12.5 °C
